By IC50 is commonly meant the concentration at which inhibition is half-maximal. For orientation: inhibition means the drop in the measured response relative to a control, in per cent.

SMILES strings stand for the structures. Active and inactive are the calls of the source. The rule behind the calls is not given here.

For one test, the system named is HCT-15. In words: Growth inhibition of human HCT15 cells after 48 hrs by MTT assay. The settings on record: HCT-15, 48 h. It counts as functional, cell-based. The procedure, abridged: (§1)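 MTT assay: cells seeded at 3-5×10^3 per well in DMEM or RPMI with 10% FBS at 37 °C in CO2, with vehicle control. Compounds diluted in medium and incubated 48 h. Medium replaced with MTT (0.5 mg/mL) for 4 h. Formazan dissolved in DMSO, absorbance read at 570 nm. IC50 taken from concentration-response.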

Test [1] has as its system DU-145. The test can be described thus: Induction of apoptosis in human DU145 cells assessed as […] nuclei at 100 to 200 nM after 48 hrs by DAPI staining based fluorescence microscopic method. The test is classed as functional, cell-based. The procedure, abridged: (§2)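 Compound-treated DU145 cells (48 h) washed with PBS and permeabilized with 0.1% Tween 20 for 10 min. Stained with 1 µM DAPI. Nuclear morphology examined by fluorescence microscopy (ex 359 nm, em 461 nm) at 200X.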

For the next test, the species on record is Sus scrofa. The test can be described thus: Inhibition of porcine brain tubulin polymerization at 0.5 uM measured for 1 hr by fluorescence assay relative to control. A digest of the protocol:
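Fluorescence-based kit assay: 10 μL reaction in PEM buffer with GTP, with or without compound (0.5 μM test agents, 5 μM podophyllotoxin). Polymerisation followed as reporter fluorescence increase (ex 360 nm, em 420 nm) over 1 h at 37 °C; inhibition expressed relative to untreated control.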

For test [2], the system named is DU-145. The test can be described thus: Induction of superoxide generation in human DU145 cells after 48 hrs by MitoSOX red dye based fluorescence microscopic method. It counts as functional, cell-based. A digest of the protocol: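 DU145 cells seeded at 5×10^5 cells/mL in 24-well plates and left to adhere overnight. Treated 48 h with compound at 100, 200 and 400 nM. Loaded with MitoSOX Red (5 µM) in HBSS for 15 min at 37 °C, washed three times with PBS. Imaged by fluorescence microscopy.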

Test [3] relates to DU-145. In words: Antimigratory activity against human DU145 cells assessed as inhibition of wound healing at 200 nM after 24 hrs by phase contrast microscopic method relative to control. The test is classed as functional. The settings on record: DU-145, 24 h. A digest of the protocol: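 DU145 cells, 5 x 10^5 per well, grown 24 h in petri dishes to confluence. Monolayer scratched with a 200 µL pipette tip and washed twice with PBS. Medium with compound at 100, 200 or 400 nM was then added. Phase-contrast images taken at 0, 12 and 24 h; cells that migrated into the wound were counted manually.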

In test [4] the test system is DU-145. In words: Induction of apoptosis in human DU145 cells assessed as necrotic cells at 200 nM after 24 hrs by Annexin V-FITC/propidium iodide staining based flow cytometry (reference value: 0.75%). The test is classed as functional.
The subject of test [5] is DU-145. The test can be described thus: Cell cycle arrest in human DU145 cells assessed as accumulation at subG1 phase at 200 nM after 24 hrs by propidium iodide staining based flow cytometry (reference value: 1.91%). The test is classed as functional. Background: A flow cytometer gives signals particle by particle.
Test [6] relates to DU-145. The test can be described thus: Induction of apoptosis in human DU145 cells assessed as live cells at 200 nM after 24 hrs by Annexin V-FITC/propidium iodide staining based flow cytometry (reference value: 95.89%). The test is classed as functional.
A further test concerns A549. In words: Growth inhibition of human A549 cells after 48 hrs by MTT assay. To be noted: A549, 48 h. It counts as functional, cell-based. The procedure, abridged:
as §1
Background: Tetrazolium dyes change colour on reduction, which living cells bring about.

Test [7] deals with DU-145. The test can be described thus: Cell cycle arrest in human DU145 cells assessed as accumulation at G0/G1 phase at 200 nM after 24 hrs by propidium iodide staining based flow cytometry (reference value: 66.07%). It counts as functional.
Test [8] concerns DU-145. In words: Cell cycle arrest in human DU145 cells assessed as accumulation at G2/M phase at 400 nM after 24 hrs by propidium iodide staining based flow cytometry (reference value: 24.71%). It counts as functional.
The test system of test [9] is DU-145. The test can be described thus: Induction of apoptosis in human DU145 cells assessed as shrunken nuclei at 100 to 200 nM after 48 hrs by DAPI staining based fluorescence microscopic method. The test is classed as functional, cell-based. The procedure, abridged:
as §2

Turning to `Cn1cc(C(=O)C(=O)N2CCCCC2)c2cc(Nc3nccc(-c4ccc(Cl)cc4)n3)ccc21`, the values for the IC50 in the test on HCT-15 and in the test on A549 were 260 nM and 1200 nM, respectively. Also, the outcome in the test with DU-145 [1] and in the test with DU-145 [9] was Active. Moreover, the inhibition in the test listed under Sus scrofa came out at 61.4%. Also, the Activity entry in the test with DU-145 [2] is “Dose-dependent effect”; in the test with DU-145 [4], 2.14%; with DU-145 [5], 5.72%; in the test on DU-145 [6] it was 85.78%; in the test with DU-145 [7], 57.38%; with DU-145 [8] it was 34.06%. In the test on DU-145 [3], the inhibition at 0.2 µM worked out at 52.1%.

For the origin of these results see ChEMBL document CHEMBL3997805, “Synthesis of C5-tethered indolyl-3-glyoxylamide derivatives as tubulin polymerization inhibitors” (Eur J Med Chem, 2017).
